Assay results from ChEMBL document CHEMBL1137343, “4-arylazo-3,5-diamino-1H-pyrazole CDK inhibitors: SAR study, crystal structure in complex with CDK2, selectivity, and cellular effects” (J Med Chem, 2006).
Activity calls are given as the source filed them. The calls are words filed in the database; no cut-off is given here.

Legend:
[1] = molecular target: Serine/threonine-protein kinase Chk1 (Homo sapiens) (UniProt O14757); experiment: Activity of CHK1 at 10 uM
Summary of the method: (§1)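 Radiometric kinase assay at 10 µM inhibitor, run in duplicate. c-Abl, CHK1, GSK3β, p70S6K, PKA and PKBα were run in 8 mM MOPS pH 7.0 with 0.2 mM EDTA. MAPK1 and SAPK2α were run in 25 mM Tris pH 7.5 with 0.02 mM EGTA. CK2 was run in 20 mM HEPES pH 7.6, 0.15 M NaCl, 0.1 mM EDTA, 2 mM DTT and 0.1% Triton X-100. All had 10 mM Mg-acetate, 10 µM ATP, [γ-33P]ATP and a peptide substrate; 40 min; H3PO4 stop; P30 filter; scintillation counting.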

[2] = molecular target: Mitogen-activated protein kinase 1 (Homo sapiens) (UniProt P28482); experiment: Activity of MAPK1 at 10 uM; summary of the method: as §1
[3] = molecular target: RAC-alpha serine/threonine-protein kinase (Homo sapiens) (UniProt P31749); experiment: Activity of PKBalpha at 10 uM; summary of the method: as §1
HT-29 [4] = experiment: Cell cycle arrest in HT29 cells by accumulation at S phase at 50 uM after 6 hrs; format: functional, Homo sapiens
Summary of the method: (§2)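 Subconfluent, asynchronous HT-29 cells were treated 3, 6 or 12 h, then pulsed with 10 µM BrdU for 30 min at 37 °C. Cells were fixed in ice-cold 70% ethanol, DNA denatured in 2 M HCl and neutralised with borate. Staining used FITC anti-BrdU, then propidium iodide (0.1 mg/mL) with RNase A. Analysis by flow cytometry with 488 nm laser.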

K562 = experiment: Viability of K562 cells at 100 uM; format: functional, Homo sapiens
Summary of the method: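 Cells grown in DMEM with 10% FCS and 4 mM glutamine at 37 °C, plated in 96-well format, preincubated 12 h, then exposed 72 h. Live cells measured by Calcein AM (1 h) fluorescence at 485/538 nm; % viable cells given at 100 µM compound.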

[5] = molecular target: Cyclin-dependent kinase 2/cyclin E (Homo sapiens, UniProt P24941); experiment: Inhibition of CDK2/Cyclin E in presence of 100 uM ATP; format: protein-complex assay
[6] = molecular target: Cyclin-dependent kinase 4/cyclin D1 (Homo sapiens, UniProt P11802); experiment: Inhibition of CDK4/Cyclin D1 in presence of 100 uM ATP; format: protein-complex assay
[7] = molecular target: CDK9/cyclin T1 (Homo sapiens) (UniProt O60563+P50750); experiment: Activity of CDK9/Cyclin T1 at 10 uM; format: protein-complex assay
HT-29 [8] = experiment: Inhibition of CEA mRNA synthesis in HT29 cells measured as number of copies per 10^6 cells by RT PCR at 50 uM after 6 hrs; format: functional, Homo sapiens
Summary of the method: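 HT-29 cells were treated 3, 6 or 12 h; total RNA extracted with TRI reagent. 3 µg RNA reverse-transcribed with random primers and M-MLV RT at 42 °C for 60 min. CEA transcripts quantified by TaqMan real-time PCR: 50 cycles of 95 °C 15 s and 65 °C 15 s. Absolute copies came from amplicon standards of 30 to 10^6 copies, expressed per 10^6 cells. Samples run in duplicate PCR; values average of four determinations ± SD.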

HT-29 [9] = experiment: Inhibition of EpCAM mRNA synthesis in HT29 cells measured as number of copies per 10^6 cells by RT PCR at 50 uM after 3 hrs; format: functional, Homo sapiens
Summary of the method: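 HT-29 cells (5 × 10⁶) treated for 3, 6 or 12 h; total RNA extracted with TRI reagent, 3 µg reverse transcribed with random primers and M-MLV RT (42 °C, 60 min). Absolute transcript copies quantified by TaqMan real-time PCR, 50 cycles, against diluted gene-specific amplicon standards (30–1 000 000 copies); duplicate PCR per sample; values are means of four determinations ± SD.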

HT-29 [10] = experiment: Cell cycle arrest in HT29 cells by accumulation at S phase at 50 uM after 12 hrs; format: functional, Homo sapiens; summary of the method: as §2
MCF7 [11] = experiment: Decrease in pRb phosphorylation in MCF7 cells after 24 hrs at 25 uM; format: functional, cell-based; details: Homo sapiens
Summary of the method: (§3)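 MCF7 cells were treated 24 h, lysed in Laemmli buffer and run on 10% SDS-PAGE. Proteins were blotted to nitrocellulose; loading checked with Ponceau-S; blocked with 5% milk in PBS-Tween. Specific antibodies applied overnight (pRb phosphosites Ser780, Ser807, Thr821; p53; p21WAF1), then peroxidase secondary at 1:2000 with ECL detection.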

MCF7 [12] = experiment: Decrease in pRb phosphorylation in MCF7 cells after 24 hrs at 50 uM; format: functional, cell-based; details: Homo sapiens; summary of the method: as §3
MCF7 [13] = experiment: Increase in p53 expression level in MCF7 cells at 50 uM after 24 hrs; format: functional, cell-based; details: Homo sapiens; summary of the method: as §3
MCF7 [14] = experiment: Increase in p53 expression level in MCF7 cells at 100 uM after 24 hrs; format: functional, cell-based; details: Homo sapiens; summary of the method: as §3
MCF7 [15] = experiment: Increase in p21 WAF1 expression level in MCF7 cells at 50 uM after 24 hrs; format: functional, cell-based; details: Homo sapiens; summary of the method: as §3
MCF7 (Homo sapiens) = experiment: Reduction of RNA polymerase 2 CTD phosphorylation in MCF7 cells after 24 hrs

Sequence of Mitogen-activated protein kinase 1 (Homo sapiens) (P28482 whole entry): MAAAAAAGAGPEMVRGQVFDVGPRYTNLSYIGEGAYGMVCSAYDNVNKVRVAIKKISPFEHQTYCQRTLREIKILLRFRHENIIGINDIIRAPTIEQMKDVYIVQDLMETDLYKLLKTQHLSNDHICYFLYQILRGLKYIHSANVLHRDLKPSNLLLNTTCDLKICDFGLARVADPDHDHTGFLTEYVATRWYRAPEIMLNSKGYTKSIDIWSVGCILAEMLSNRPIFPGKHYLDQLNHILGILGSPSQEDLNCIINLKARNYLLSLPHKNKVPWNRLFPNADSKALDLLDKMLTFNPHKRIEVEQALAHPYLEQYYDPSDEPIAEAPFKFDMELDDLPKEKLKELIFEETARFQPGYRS
Sequence of RAC-alpha serine/threonine-protein kinase (Homo sapiens) (P31749 whole entry): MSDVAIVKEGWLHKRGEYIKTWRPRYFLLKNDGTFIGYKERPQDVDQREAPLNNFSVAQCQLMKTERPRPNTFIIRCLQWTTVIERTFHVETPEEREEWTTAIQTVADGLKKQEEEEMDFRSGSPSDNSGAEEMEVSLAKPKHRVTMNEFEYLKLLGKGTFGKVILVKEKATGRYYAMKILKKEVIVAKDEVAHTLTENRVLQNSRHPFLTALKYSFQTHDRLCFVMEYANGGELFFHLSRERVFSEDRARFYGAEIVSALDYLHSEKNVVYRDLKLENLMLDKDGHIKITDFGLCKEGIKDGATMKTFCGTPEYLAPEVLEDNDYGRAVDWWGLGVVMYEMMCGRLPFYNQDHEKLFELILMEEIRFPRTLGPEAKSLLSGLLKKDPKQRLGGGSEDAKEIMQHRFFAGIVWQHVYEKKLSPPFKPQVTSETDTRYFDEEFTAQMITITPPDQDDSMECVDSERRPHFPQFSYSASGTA
Sequence of Cyclin-dependent kinase 4/cyclin D1 (P11802 whole entry): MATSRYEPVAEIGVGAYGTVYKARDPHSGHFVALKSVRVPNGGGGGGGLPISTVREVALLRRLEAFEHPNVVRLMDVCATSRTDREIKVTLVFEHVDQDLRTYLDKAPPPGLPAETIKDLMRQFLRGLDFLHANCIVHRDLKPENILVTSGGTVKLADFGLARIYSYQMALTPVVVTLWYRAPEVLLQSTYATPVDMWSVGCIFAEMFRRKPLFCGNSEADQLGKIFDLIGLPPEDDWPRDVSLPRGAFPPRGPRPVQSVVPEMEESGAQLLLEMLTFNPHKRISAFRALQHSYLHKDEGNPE
Sequence of Cyclin-dependent kinase 4/cyclin D1 (P24385 whole entry, further chain): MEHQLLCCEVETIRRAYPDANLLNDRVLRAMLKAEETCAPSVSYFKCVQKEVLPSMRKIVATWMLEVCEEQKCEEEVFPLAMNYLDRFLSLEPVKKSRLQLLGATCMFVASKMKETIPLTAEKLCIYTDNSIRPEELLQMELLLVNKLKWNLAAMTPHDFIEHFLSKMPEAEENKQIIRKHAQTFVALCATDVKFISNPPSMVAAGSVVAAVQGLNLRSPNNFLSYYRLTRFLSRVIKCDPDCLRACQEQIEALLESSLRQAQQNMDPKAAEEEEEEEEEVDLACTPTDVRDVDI
Sequence of Serine/threonine-protein kinase Chk1 (Homo sapiens) (O14757 whole entry): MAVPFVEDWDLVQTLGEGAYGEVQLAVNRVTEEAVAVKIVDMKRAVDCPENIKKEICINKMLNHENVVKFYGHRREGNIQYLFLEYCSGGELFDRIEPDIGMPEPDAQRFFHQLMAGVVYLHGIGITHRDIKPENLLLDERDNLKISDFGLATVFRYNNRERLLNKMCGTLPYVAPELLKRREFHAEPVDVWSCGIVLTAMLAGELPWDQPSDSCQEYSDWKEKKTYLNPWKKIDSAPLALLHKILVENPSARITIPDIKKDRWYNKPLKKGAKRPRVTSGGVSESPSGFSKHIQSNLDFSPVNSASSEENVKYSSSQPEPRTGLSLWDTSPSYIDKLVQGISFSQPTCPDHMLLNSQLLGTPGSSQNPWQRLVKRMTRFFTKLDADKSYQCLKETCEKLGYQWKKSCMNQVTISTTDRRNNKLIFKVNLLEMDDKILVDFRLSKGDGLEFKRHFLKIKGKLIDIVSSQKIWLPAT

residual activity [1]: 89%
residual activity [2]: 99%
residual activity [3]: 100%
IC50 [5]: 20 µM
IC50 [6]: 13.5 µM
residual activity [7]: 6.9%
SMILES: Nc1n[nH]c(N)c1/N=N/c1ccc(O)cc1
Activity (HT-29 [4]): 54.2%
Activity (K562): 23%
Activity (HT-29 [8]): 22620
Activity (HT-29 [9]): 6047138
Activity (HT-29 [10]): 66%
Activity (MCF7 [11]): Active
Activity (MCF7 [12]): Active
Activity (MCF7 [13]): Active
Activity (MCF7 [14]): Active
Activity (MCF7 [15]): Active
Activity (MCF7 (Homo sapiens)): Active
